Published values collected from several papers.
Lines come from different studies, so protocols differ.
Matrix: plasma

COc1cc(F)c([C@@H]2CNC(=O)[C@H]2NC(=O)Nc2ccccc2)c(F)c1
concentration (C57BL/6 mouse; oral; 0.3 mg/kg; 2 h): 3 nM

O=S(=O)(c1ccc(-c2ccc3nccc(Nc4ccncn4)c3c2)cc1)N1CCOCC1
concentration (female BALB/c mouse; intraperitoneal; 10 mg/kg; 4 h): 1350 ng/mL

CC(C)(Nc1nc(-c2ccccn2)nc2ccccc12)c1ccccn1
concentration (female BALB/c mouse; intravenous; 1 mg/kg; 8 h): 6 ng/mL

O=c1nc(N2CCN(CC3CCCCC3)CC2)sc2c([N+](=O)[O-])cc(C(F)(F)F)cc12
concentration (CD-1 mouse; intravenous; 10 mg/kg; 8 h): 44.4 ng/mL

O=C(O)C1CCN(c2ncc(-c3ccc4c(c3)OCCCO4)s2)CC1
concentration (male Swiss mouse; oral; 30 mg/kg; 15 min; single dose): 15000 ng/mL

c1ccc(-c2nc(N3CCC(c4ccccn4)C3)c3ccccc3n2)nc1 (centres unmarked)
concentration (female BALB/c mouse; oral; 50 mg/kg; 4 h): 826 ng/mL

CC(C)CN(C[C@@H](O)[C@H](Cc1ccccc1)NC(=O)O[C@H]1CO[C@H]2OCC[C@H]21)S(=O)(=O)c1ccc(N)cc1
concentration (BALB/c mouse; intravenous; 2.5 mg/kg; 3 h): 23.9 ng/mL

CC(C)Oc1cccc(-c2cnc(N3CCC(C(N)=O)CC3)s2)c1
concentration (male Swiss mouse; oral; 30 mg/kg; 0 h; single dose): 0 nM
